Bioassay records (PubChem BioAssay)
HTR1E agonist: 5-HT1E receptor agonists, primary screen, cell-based, HTS; 5-hydroxytryptamine receptor 1E (Homo sapiens), P28566; CHO 5-HT1E Ga15 NFAT-bla reporter, FRET; 0% DMSO wells, 100% control agonist wells; activation, % at 6 µM; 65,000 compounds, 0.69% hits; AID 574, 2007;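 active means activation above a set limit, the screen-wide mean activation plus 3 SD, cut at about 8.5% in these data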;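 further: 100% = positive control agonist at 1 µM giving full maximal response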
S1P1 ag pot: S1P1 agonists and agonism potentiators, primary screen, cell-based, primary and confirmation screens, CRE-bla reporter; 56,000 compounds, 0.57% hits; S1P1 CRE-bla cells, forskolin, beta-lactamase FRET, potentiator mode; S1P1 agonist co-added at EC20, 2 nM; 100% = saturating reference agonist, 0% = basal; Sphingosine 1-phosphate receptor 1 (Homo sapiens), P21453; activation, % at 9.5 µM;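 active means activation above a cutoff set at the mean activation of all tested compounds plus 3 SD, cut at about 54% in these data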;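 further: forskolin at 4 µM as EC80 and the EC20 agonist is SEW2871; 100% = SEW2871 at its EC100 plus forskolin at EC80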
Target sequence (P21453 whole entry, looked up): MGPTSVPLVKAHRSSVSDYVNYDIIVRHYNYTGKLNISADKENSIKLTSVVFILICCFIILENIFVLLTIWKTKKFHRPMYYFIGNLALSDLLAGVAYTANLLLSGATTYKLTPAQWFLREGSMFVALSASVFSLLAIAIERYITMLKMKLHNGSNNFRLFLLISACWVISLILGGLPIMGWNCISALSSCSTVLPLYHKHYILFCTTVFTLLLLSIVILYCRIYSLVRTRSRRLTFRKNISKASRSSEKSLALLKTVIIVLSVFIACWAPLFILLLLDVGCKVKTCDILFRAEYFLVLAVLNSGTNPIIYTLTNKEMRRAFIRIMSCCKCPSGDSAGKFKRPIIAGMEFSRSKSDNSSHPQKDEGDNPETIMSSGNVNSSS
5HT1E antag: 5-HT1E receptor antagonists, primary screen, cell-based, HTS. CHO 5-HT1E Ga15 NFAT-bla reporter, FRET, antagonist. 5-hydroxytryptamine receptor 1E (Homo sapiens), P28566. 65,000 compounds, 0.99% hits. inhibition, % at 6 µM. AID 571, 2007;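 active means inhibition above a set limit, the mean inhibition across every tested compound plus 3 SD, cut at about 29% in these data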;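 further: signal is the 460 over 535 nm emission ratio of beta-lactamase substrate; 0% = agonist plus DMSO wells and 100% = wells without agonist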
S1P3 agonist: human S1P3 receptor agonists, primary screen, cell-based, primary and confirmation, NFAT-BLA reporter | S1P3 NFAT-BLA reporter cells, agonism, FRET ratio; relative to 1 µM S1P, basal subtracted | activation, % at 4.5 µM | 60,000 compounds, 0.1% hits | AID 373, 2006;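 active means activation above the screen-wide mean plus 3 SD, cut at about 4.5% in these data, passing the limit was not always enough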
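Measure – % activation relative to 1 µM S1P (100%), per plate · System – stable CHO line with human S1P3, Gα16, NFAT-BLA reporter · Timing – cells plated overnight, compound 4 h 37 °C, substrate 2 h RT · Technique – fluorescent BLA substrate, ex 405 nm, em 460/535 nm ratio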
5HT1a antag: human 5-HT1a receptor antagonists, primary screen, cell-based, CHO, Ga15 NFAT-bla reporter | 5-hydroxytryptamine receptor 1A (Homo sapiens), P08908 | CHO 5-HT1a Ga15 NFAT-bla reporter, antagonist mode | inhibition, % at 10 µM | 62,000 compounds, 0.68% hits;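 active means inhibition above the mean of all tested compounds plus 3 SD, cut at about 43% in these data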;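 further: receptor stimulated by 5-CT agonist at 100 nM near EC80; beta-lactamase reporter measured by ratiometric fluorescence of a cleavable substrate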
5HT1a ag: human 5-HT1a receptor agonists, primary screen, cell-based, CHO, Ga15 NFAT-bla reporter; 5-hydroxytryptamine receptor 1A (Homo sapiens), P08908; CHO 5-HT1a Ga15 NFAT-bla reporter, FRET ratio; 0% basal, 100% maximal reference agonist; activation, % at 10 µM; 65,000 compounds, 0.56% hits; AID 567, 2006;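 active means activation above the screen-wide mean activation plus 3 SD, cut at about 19% in these data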;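 further: 0% = DMSO wells and 100% = 5-CT at EC100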
The depositor's hits bear a star; x = not tested or not shown. In the library only some 3% were active in any assay of this set; here they are far more common.

SMILES	HTR1E agonist	S1P1 ag pot	5HT1E antag	S1P3 agonist	5HT1a antag	5HT1a ag
CCOC(=O)c1cnc(-n2nc(C)cc2C)nc1NCc1ccc2c(c1)OCO2	0	-26	8	-1	43*	0
O=S(=O)(NCc1cn2ccsc2n1)c1ccc(Oc2ccccc2)cc1	1	84*	5	0	12	-3
CCOC(=O)c1[nH]c(C)c(C(=O)OCCN2C(=O)c3ccccc3C2=O)c1C	-2	6	37*	-1	10	2
O=C(CC1(O)C(=O)N(Cc2ccccc2)c2ccccc21)c1ccncc1 (stereo unspecified)	0	10	-5	-2	-3	-4
Cc1noc(C)c1CSc1nc2[nH]ncc2c(=O)n1-c1ccccc1	0	x	52*	-1	37	-1
C=CCn1c(SCC(=O)Nc2sccc2C(N)=O)nc2sc(C)c(C)c2c1=O	1	-35	33*	2	-1	6
Cc1ccc(OCCn2c(NC(=O)c3ccco3)nc3ccccc32)cc1	1	-9	5	-2	39	-2
Cc1cccc(-c2cc3nc4c(c(N5CCOCC5)n3n2)CCCC4)c1	0	-36	40*	0	27	-3
Cc1cccc(N2CCN(C(=O)CSCc3c(C)noc3C)CC2)c1C	1	82*	2	-1	17	-1
CCOC(=O)c1c(-c2ccc(C)o2)csc1NC(=O)CSc1nnc(C)s1	2	-36	17	-1	56*	2
COc1cccc(N2CCN(C(=O)c3ccc(=O)oc3)CC2C)c1 (stereo unspecified)	12*	-7	1	-4	x	2
C=CCn1c2ccccc2c2nnc(SCCCn3c(=O)[nH]c4ccccc43)nc21	1	x	21	x	48*	10
COc1ccc(C2C3=C(CCCC3=O)Nc3nc4ccccc4n32)cc1OC (stereo unspecified)	1	x	-7	0	0	-1
Cc1cc(C)n(-c2ccc(Cl)c(C(=O)Nc3ccc(-c4nnc5n4CCCCC5)cc3)n2)n1	0	0	3	0	-4	1
O=C(Nc1ccc(NC(=O)c2ccco2)nc1)c1ccccn1	34*	x	-2	x	5	-2
O=C(NCc1ccco1)C(C(=O)c1ccc(F)cc1)n1ccccc1=O (stereo unspecified)	0	15	-3	0	12	-2
Nc1c(C(=O)NCCN2CCOCC2)c2nc3ccccc3nc2n1-c1ccc2c(c1)OCO2	1	-13	-1	0	4	5
COc1ccc(/C=C/C(O)=C2/C(=O)N(C)C3(C)CC2c2ccccc2O3)cc1 (stereo unspecified)	0	-5	20	-1	46*	-1
CCCn1cnc2c(c1=O)c1nc3ccccc3nc1n2Cc1ccccc1OC	-1	-10	7	-1	1	-1
CCOc1cc(S(=O)(=O)N2CCN(Cc3ccccc3)CC2)ccc1Br	-1	40	4	0	0	0
Cc1noc(C)c1CSCC(=O)N1CCN(c2ccc(F)cc2)CC1	0	6	2	-1	2	-6
CC(C)CC(=O)N1CCN(C(=O)CCC2CCCC2)CC1	0	-4	2	-1	-14	-2
CCOC(=O)c1ccc2nc(NC(=O)c3ccco3)sc2c1	0	63*	3	0	-4	2
COC(=O)C1=CN(C)C=C(C(=O)OC)C1c1ccccc1Cl	6	x	1	4	-28	19*
CCOC(=O)CC(=O)CSc1ccc2nnc(-c3cccc(F)c3)n2n1	0	2	-1	0	2	-2
SMILES	HTR1E agonist	S1P1 ag pot	5HT1E antag	S1P3 agonist	5HT1a antag	5HT1a ag
CCOC(=O)c1cnn(CCOC(=O)Cc2cccs2)c1NC(=O)Cc1cccs1	0	-7	0	0	6	0
OC(CN1CCN(c2cccc(C(F)(F)F)c2)CC1)c1c[nH]c2ccccc12 (stereo unspecified)	1	11	-4	-1	11	55*
O=C(CSc1n[nH]c(-c2ccccc2)n1)c1ccccc1	0	-31	1	-1	1	-3
Cc1nc(SCC(=O)N2CCN(c3ccccc3)CC2)c2c(=O)n(C)c(=O)n(C)c2n1	0	13	4	0	10	-3
CCOc1ccc2[nH]c(=O)c(CN(CC3CCCN3CC)C(=O)NCc3ccccc3)cc2c1 (stereo unspecified)	0	8	9	-1	14	-1
CC1CN(CCC(=O)Nc2ccc3c(c2)OCO3)CC(C)O1 (stereo unspecified)	1	x	-3	x	-11	1
Nc1c(Br)cc(Br)c(N2CCCC2=O)c1Br	-1	-28	-1	1	15	0
CCCCOc1ccc(Cl)cc1CSc1nnc(CC)n1N	0	x	-2	-2	3	-2
CC1CC(C)(C)Nc2ccc(OC(=O)c3ccco3)cc21 (stereo unspecified)	1	68	40*	-1	51*	-4
Cc1cccc(OCCn2c(NC(=O)c3ccco3)nc3ccccc32)c1	0	3	-10	-1	55*	-1
CCOC(=O)c1ccccc1NC(=O)c1cc(S(=O)(=O)N2CCOCC2)ccc1F	0	4	29*	-1	12	2
COc1ccc(S(=O)(=O)N(CC(=O)N2CCOCC2)c2cc(Cl)ccc2OC)cc1OC	1	-3	5	-1	-4	0
O=C(Nc1ccc(N2CCCCC2)c(Cl)c1)c1ncn[nH]1	1	127*	-5	0	-60	-5
COc1ccc(-c2noc(CCC(=O)N3CCN(c4cc(C)ccc4C)CC3)n2)cc1	-2	x	-3	x	6	-1
CC(=O)CC1(O)C(=O)N(CN2CCN(c3ccccc3)CC2)c2ccccc21 (stereo unspecified)	15*	14	19	-1	12	0
